Screens as filed in PubChem.
These entries were drawn from the full list.
Apaf1 activ: activators of human Apaf-1 apoptosome, primary screen, biochemical, DEVD-Rh110 fluorescence, uHTS; Apoptotic protease-activating factor 1 (Homo sapiens), O14727; Apaf-1 apoptosome caspase-3 activation; hits give low values; activity change, negative = activation, % at 20 µM; actives 0.31% (n = 330,000); AID 489031, 2010;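 active = activity change at or below -40% at 20 µM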
Target sequence (O14727 whole entry, looked up): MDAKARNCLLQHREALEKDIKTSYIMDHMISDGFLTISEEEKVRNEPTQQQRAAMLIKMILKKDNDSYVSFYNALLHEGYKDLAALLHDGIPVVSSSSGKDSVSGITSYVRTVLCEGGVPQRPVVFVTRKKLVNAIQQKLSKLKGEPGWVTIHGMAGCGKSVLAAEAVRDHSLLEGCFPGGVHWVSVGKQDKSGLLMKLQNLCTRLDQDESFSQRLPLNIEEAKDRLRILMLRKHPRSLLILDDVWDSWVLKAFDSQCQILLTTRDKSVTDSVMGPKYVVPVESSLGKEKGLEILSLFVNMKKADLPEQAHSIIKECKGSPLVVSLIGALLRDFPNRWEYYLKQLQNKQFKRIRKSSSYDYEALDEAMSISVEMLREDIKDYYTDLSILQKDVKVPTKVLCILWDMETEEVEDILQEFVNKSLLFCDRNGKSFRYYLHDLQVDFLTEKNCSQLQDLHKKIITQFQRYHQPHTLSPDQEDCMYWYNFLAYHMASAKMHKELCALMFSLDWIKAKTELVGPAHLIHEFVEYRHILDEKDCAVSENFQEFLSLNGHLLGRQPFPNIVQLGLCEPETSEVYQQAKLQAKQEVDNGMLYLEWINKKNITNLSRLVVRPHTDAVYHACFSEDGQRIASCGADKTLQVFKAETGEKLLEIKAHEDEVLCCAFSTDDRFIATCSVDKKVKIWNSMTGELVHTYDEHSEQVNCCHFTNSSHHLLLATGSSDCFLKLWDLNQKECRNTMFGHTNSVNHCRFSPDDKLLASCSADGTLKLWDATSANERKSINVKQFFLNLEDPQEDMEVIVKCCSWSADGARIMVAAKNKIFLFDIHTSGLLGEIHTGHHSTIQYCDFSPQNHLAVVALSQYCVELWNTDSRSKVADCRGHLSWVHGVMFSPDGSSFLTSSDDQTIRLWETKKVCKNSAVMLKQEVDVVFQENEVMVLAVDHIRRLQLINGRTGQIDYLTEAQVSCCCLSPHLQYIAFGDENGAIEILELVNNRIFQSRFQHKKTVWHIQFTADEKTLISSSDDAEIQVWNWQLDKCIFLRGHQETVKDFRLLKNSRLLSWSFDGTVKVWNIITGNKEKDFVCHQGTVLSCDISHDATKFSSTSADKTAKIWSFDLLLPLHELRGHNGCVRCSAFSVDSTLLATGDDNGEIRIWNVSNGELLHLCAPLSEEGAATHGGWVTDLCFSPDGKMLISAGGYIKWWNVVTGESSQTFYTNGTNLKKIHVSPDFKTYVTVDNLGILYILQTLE
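Assay system – biochemical Apaf-1 apoptosome reconstitution · Medium – 20 mM HEPES buffer, pH 7.5, containing CHAPS and BSA · Incubation – 30 min preincubation, 50 min reaction, room temperature · Measured by – Caspase-3-released Rh110 fluorescence, 540 nm emission, 480 nm excitation · Read-out – Caspase-3 cleavage activity downstream of Apaf-1 activation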
Rh110 interf act: Rh110 fluorescence interference by putative Apaf-1 activators, confirmation, artefact control for Apaf-1 activator project, biochemical, 20 µM. shares compounds with Apaf1 activ. quenched caspase reaction, Ex480/Em540. fluorescence interference (activity change), % at 20 µM, hits read low. 980 tested, under 10 active. AID 504616, 2011;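 active = mean activity change at or below -40% when tested at 20 µM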
Apaf-1 act conf: Apaf-1 activators, single-dose retest, confirmation, biochemical, fluorescence, DEVD-Rh110, 20 µM; shares compounds with Apaf1 activ; reconstituted apoptosome caspase-3 activity; hits give low values; activity change, negative = activation, % at 20 µM; actives 5% (n = 980);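 active = mean activity change at or below -40%, meaning activation of 40% or more, at 20 µM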
Apaf1 act interf: fluorescence interference of Apaf-1 activator hits, dose response, artefact control for Apaf-1 activator project | shares compounds with Apaf1 activ | fluorescence interference counterscreen, Apaf-1 activator assay | EC50, µM | 55 tested, under 10 active | AID 588592, 2011; call rule not given here
* hit, by the source's call; . = not tested or not shown.

SMILES	Apaf1 activ	Rh110 interf act	Apaf-1 act conf	others
COc1ccc(-n2c(N)c(C(=O)NCC3CCCO3)c3nc4ccccc4nc32)c(OC)c1 (stereo unspecified)	65.8	.	.
O=C1CCCC2=C1C1(O)C(=O)c3ccccc3C1(O)O2 (stereo unspecified)	92.1	.	.
O=C(O)c1cc(O)c2c(c1)[C@@H]([C@H]1c3cc(C(=O)O)cc(O)c3C(=O)c3c(O[C@@H]4O[C@H](CO)[C@@H](O)[C@H](O)[C@H]4O)cccc31)c1cccc(OC3O[C@H](CO)[C@@H](O)[C@H](O)[C@H]3O)c1C2=O (stereo partly specified)	95.4	.	.
O=c1[nH]c(C2CCCN(S(=O)(=O)c3ccccc3F)C2)nc2c1nnn2Cc1ccccc1Cl (stereo unspecified)	41.2	.	.
CCCCC(CC)CN=C(N)NC(N)=NCCCCCCN=C(N)NC(N)=NCC(CC)CCCC (stereo unspecified)	93.5	.	.
CCN1C(=NCCc2ccccn2)N[C@@H](c2cccc(C(F)(F)F)c2)C(C(=O)OC)=C1C	-114.4*	12.7	9.1
O=C(CCSc1nc(-c2ccco2)cc(C(F)(F)F)n1)NCCN1CCOCC1	-55.7*	3.6	5.4
CCOC(=O)c1nn(-c2ccccc2)c(=O)c2c(N)scc12	55.5	.	.
CCOC(=O)c1[nH]c(=O)c2ccccc2c1O	75.3	.	.
Cc1ccc(SCC(=O)OCC(=O)NCCNC(=O)COC(=O)CSc2ccc(C)c(C)c2)cc1C	40.1	.	.
Cn1c(=O)[nH]c(=O)c2c1nc(Br)n2CC(O)COc1ccccc1 (stereo unspecified)	-50.1*	-3.0	13.4
CCOc1cc(/C=N/NC(=O)C(=O)NCCCOC(C)C)cc(Br)c1O	-173.2*	-0.4	12.1
COc1ccc(OC)c2c1cc(C(=O)N[C@H](C(=O)N1CCC[C@H]1C(=O)O)C(C)C)n2C	52.1	.	.
Cc1ccccc1Nc1cc2ccccc2c(=O)[nH]1	95.8	.	.
N#CC(c1nc2ccccc2nc1N1CCCC1)S(=O)(=O)c1ccccc1 (stereo unspecified)	63.8	.	.
CC1=CC(=Nc2c(C)n(C)n(-c3ccccc3)c2=O)C=CC1=O	43.1	.	.
CC(C)Oc1cccc(C(=O)Nc2ncn[nH]2)c1	-47.8*	2.5	8.9
COC(=O)CCC(=O)OC1(C)C(=O)C=C2C=C(C3CC3)N(CCN3CCOCC3)C=C2C1=O (stereo unspecified)	46.2	.	.
O=C(NCCO)Nc1ccc2nc(-c3ccco3)c(-c3ccco3)nc2c1	70.6	.	.
COc1ccc(O)c(N)c1	76.2	.	.
Clc1ccc(CSc2nnc3ccccn23)c(Cl)c1	-40.1*	7.4	15.2
CC1OC(Nc2cccc3ccccc23)C(O)C(O)C1O (stereo unspecified)	96.1	.	.
Nc1ccccc1C(=O)Nc1cccc2ccccc12	-113.8*	-8.6	16.0
CN(C)CCCN(C(=O)c1ccc(S(=O)(=O)N2CCc3ccccc3C2)cc1)c1nc2ccc(F)cc2s1	70.3	.	.
COc1ccc(C2c3sc(=O)[nH]c3SC3C(=O)N(c4ccccc4)C(=O)C32)cc1 (stereo unspecified)	-177.8*	3.8	9.8
SMILES	Apaf1 activ	Rh110 interf act	Apaf-1 act conf	others
COc1cc(Cn2c(N)c(C#N)c3nc4ccccc4nc32)cc(OC)c1	57.9	.	.
COCC(=O)O[C@]1(CCN(C)CCCc2nc3ccccc3[nH]2)CCc2cc(F)ccc2[C@@H]1C(C)C	54.3	.	.
Cc1ccc(C(=O)NCCN2C3=NC[C@H](C)N3C[C@H]2Cc2ccc(O)cc2)cc1Br	-439.6*	-0.5	7.7
Cc1ccc(Sc2ncccc2C(=O)NCc2cc([N+](=O)[O-])ccc2O)c(C)c1	-47.8*	-6.4	11.6
O=C(NCCCN1CCOCC1)c1c(O)c2cc(Br)cc(Br)c2[nH]c1=O	-56.8*	-9.0	10.6
CCC(=O)Nc1c(S(=O)(=O)c2ccc(C)cc2)c2nc3ccccc3nc2n1C(C)c1ccccc1 (stereo unspecified)	44.4	.	.
CCSCCC(NC1=CC(=O)CC(C)(C)C1)C(=O)O (stereo unspecified)	48.7	.	.
COc1ccc(NC(=O)CCl)cn1	67.2	.	.
COc1ccc(NC(=O)C(c2ccccn2)N(C(C)=O)c2ccc(C)cc2)cc1 (stereo unspecified)	-415.4*	7.6	6.0
Cc1cccc(NC(=O)CSCC(=O)N(C)Cc2ccc(Cl)c(Cl)c2)c1	62.6	.	.
CC1CCN(CCc2nc3cc(NC(=O)COc4ccccc4)ccc3n2C)CC1	52.4	.	.
CC(C)(C)NC(=O)[C@@H]1C[C@@H]2CCCC[C@@H]2CN1C[C@@H](O)[C@H](Cc1ccccc1)NC(=O)[C@H](CC(N)=O)NC(=O)c1ccc2ccccc2n1	35.0	.	.
CCOc1ccc(C(=O)/C=C/Nc2ccc(S(=O)(=O)N=C(N)N)cc2)cc1	-159.8*	0.9	-74.0*	Apaf1 act interf=>100
NC(=O)OCC(COC(N)=O)c1ccccc1	-6.0	.	.
N#Cc1cn(Cc2ccncc2)c(=O)[nH]c1=O	-181.6*	3.3	13.5
Cc1c(C(=O)Nc2ccncc2)sc2nc(-c3ccc(F)cc3)cn12	-43.8*	7.4	-27.1
CCCCCCc1cc2cc(-c3nnc(-c4ccccc4O)o3)c(=O)oc2cc1O	-139.7*	9.7	-43.0*	Apaf1 act interf=>100
CC(C)CCOc1ccc(C(CC(N)=O)C(=O)O)cc1 (stereo unspecified)	-41.3*	12.9	14.8
CC/C(=C(\c1ccc(O)cc1)c1ccc(OCCN(C)C)cc1)c1ccccc1	65.3	.	.
Cc1ccc2nc(N(CCCN(C)C)C(=O)c3ccc(S(=O)(=O)N4CCc5ccccc5C4)cc3)sc2c1	53.0	.	.
O=C1Cc2cc([N+](=O)[O-])ccc2N1c1c(Cl)cccc1Cl	43.2	.	.
Cc1ccccc1NC(=S)N/N=C/c1ccc(O)cc1O	-42.6*	7.6	-34.7
COc1ccccc1-c1ccc(=O)n(CC(=O)NCC2CCCO2)n1 (stereo unspecified)	-50.0*	-1.0	6.9
CSCCC(NC(=O)c1ccccc1Br)C(=O)N1CCN(C(C)=O)CC1 (stereo unspecified)	48.1	.	.
CCC[C@@H](CN1CCC[C@H]1CN1C(N)=NC[C@@H]1Cc1ccccc1)N1C[C@@H](Cc2ccccc2)N(CCc2ccc(Cl)c(Cl)c2)C1=N	77.7	.	.
SMILES	Apaf1 activ	Rh110 interf act	Apaf-1 act conf	others
O=C(COC(=O)c1ccccc1)NCC1CCCO1 (stereo unspecified)	56.5	.	.
CCOC(=O)c1cnn(-c2c(Cc3ccccc3)c(C)nc3c(-c4ccccc4)c(C)nn23)c1N	61.6	.	.
CN(C)CCNC(=O)C(=O)NCC1OCCN1S(=O)(=O)c1cc(F)ccc1F (stereo unspecified)	46.5	.	.
COc1ccccc1NC1=C(N2CCCCC2)C(=O)c2ccccc2C1=O	95.0	.	.
COc1ccc(C(CCN2CCCCC2)c2c(OC)cc(OC)c3c(-c4ccccc4)cc(=O)oc23)cc1 (stereo unspecified)	54.5	.	.
CCN(CC(=O)Nc1ccc2c(c1)OCCO2)C(=O)/C=C/c1ccc(OC)cc1OC	64.0	.	.
Cc1cc(Cl)ccc1NC(=O)c1ccc2c(c1)CCN2S(C)(=O)=O	-169.9*	-5.2	20.9
NC1=C(Br)C(=O)c2ccccc2C1=O	70.9	.	.
C=CC(=O)Nc1ccc(N(C)c2ccnc(Nc3ccc(N4CCN(C)CC4)cc3)n2)cc1	61.6	.	.
